Activity calls are given as the source filed them. The calls are words filed in the database; no cut-off is given here.
Experiments:
Mus musculus [1] = assay: Neurotoxicity in mouse at 100 mg/kg, ip after 4 hrs by 6Hz psychomotor seizure test; format: toxicity, organism-based; parameters: dose 100 mg/kg, route intraperitoneal; conditions: in vivo
Outline: (§1)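 Mice dosed ip in 30% polyethylene glycol and placed on a rotorod at 6 rpm. An animal is scored toxic if it falls off three times within 1 min.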

Mus musculus [2] = assay: Anticonvulsant activity in mouse assessed as protection against maximal electroshock-induced seizures at 100 mg/kg, ip after 4 hrs; format: functional, organism-based; parameters: dose 100 mg/kg
Outline: (§2)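 Mice dosed ip in 30% polyethylene glycol. Corneas pretreated with 1% tetracaine, then 60 Hz alternating current (50 mA) applied for 0.2 s via corneal electrodes. Protection means absence of the hindlimb tonic extensor component. Scored as number protected/number tested.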

Mus musculus [3] = assay: Anticonvulsant activity in mouse assessed as protection against subcutaneous pentylenetetrazole-induced seizures at 30 mg/kg, ip after 4 hrs; format: functional, organism-based; parameters: dose 30 mg/kg
Mus musculus [4] = assay: Anticonvulsant activity in mouse assessed as protection against maximal electroshock-induced seizures at 100 mg/kg, ip after 0.5 hrs; format: functional, organism-based; parameters: dose 100 mg/kg; outline: as §2
Mus musculus [5] = assay: Anticonvulsant activity in mouse assessed as protection against subcutaneous pentylenetetrazole-induced seizures at 100 mg/kg, ip after 0.5 hrs; format: functional, organism-based; parameters: dose 100 mg/kg
Mus musculus [6] = assay: Anticonvulsant activity in mouse assessed as protection against subcutaneous pentylenetetrazole-induced seizures at 30 mg/kg, ip after 0.5 hrs; format: functional, organism-based; parameters: dose 30 mg/kg
Mus musculus [7] = assay: Anticonvulsant activity in mouse assessed as protection against subcutaneous pentylenetetrazole-induced seizures at 300 mg/kg, ip after 0.5 hrs; format: functional, organism-based; parameters: dose 300 mg/kg
Mus musculus [8] = assay: Anticonvulsant activity in mouse assessed as protection against maximal electroshock-induced seizures at 30 mg/kg, ip after 4 hrs; format: functional, organism-based; parameters: dose 30 mg/kg; outline: as §2
Mus musculus [9] = assay: Neurotoxicity in mouse at 100 mg/kg, ip after 0.5 hrs by 6Hz psychomotor seizure test; format: toxicity, organism-based; parameters: dose 100 mg/kg, route intraperitoneal; conditions: in vivo; outline: as §1
Mus musculus [10] = assay: Anticonvulsant activity in mouse assessed as protection against subcutaneous pentylenetetrazole-induced seizures at 300 mg/kg, ip after 4 hrs; format: functional, organism-based; parameters: dose 300 mg/kg
Mus musculus [11] = assay: Anticonvulsant activity in mouse assessed as protection against maximal electroshock-induced seizures at 30 mg/kg, ip after 0.5 hrs; format: functional, organism-based; parameters: dose 30 mg/kg; outline: as §2
Mus musculus [12] = assay: Neurotoxicity in mouse at 100 mg/kg, ip after 1 hrs by 6Hz psychomotor seizure test; format: toxicity, organism-based; parameters: dose 100 mg/kg, route intraperitoneal; conditions: in vivo; outline: as §1
Mus musculus [13] = assay: Anticonvulsant activity in mouse assessed as protection against maximal electroshock-induced seizures at 300 mg/kg, ip after 0.5 hrs; format: functional, organism-based; parameters: dose 300 mg/kg; outline: as §2
Mus musculus [14] = assay: Anticonvulsant activity in mouse assessed as protection against subcutaneous pentylenetetrazole-induced seizures at 100 mg/kg, ip after 4 hrs; format: functional, organism-based; parameters: dose 100 mg/kg
Mus musculus [15] = assay: Neurotoxicity in mouse at 100 mg/kg, ip after 0.25 hrs by 6Hz psychomotor seizure test; format: toxicity, organism-based; parameters: dose 100 mg/kg, route intraperitoneal; conditions: in vivo; outline: as §1
Mus musculus [16] = assay: Neurotoxicity in mouse at 100 mg/kg, ip after 2 hrs by 6Hz psychomotor seizure test; format: toxicity, organism-based; parameters: dose 100 mg/kg, route intraperitoneal; conditions: in vivo; outline: as §1
Mus musculus [17] = assay: Anticonvulsant activity in mouse assessed as protection against maximal electroshock-induced seizures at 300 mg/kg, ip after 4 hrs; format: functional, organism-based; parameters: dose 300 mg/kg; outline: as §2
Mus musculus [18] = assay: Anticonvulsant activity in ip dosed mouse assessed as protection against 32mA-induced seizure measured after 0.25 to 0.5 hrs by 6Hz psychomotor seizure test
Mus musculus [19] = assay: Protective index, ratio of TD50 for neurotoxicity in ip dosed mouse to ED50 for anticonvulsant activity in mouse by 6Hz psychomotor seizure test; format: functional
Outline: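 Mice dosed ip in 30% polyethylene glycol. TD50 comes from rotorod toxicity at 6 rpm (three falls in 1 min). ED50 comes from 6 Hz, 32 mA seizure protection. Both are from probit analysis with 95% confidence intervals, and the index is TD50/ED50.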

Mus musculus [20] = assay: Anticonvulsant activity in mouse assessed as peak time to protect against electrically-induced seizure at 100 mg/kg, ip by 6Hz psychomotor seizure test; format: functional; conditions: route intraperitoneal
Outline: (§3)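 Mice dosed ip in 30% polyethylene glycol, then given a 6 Hz, 32 mA corneal stimulus. Animals lacking the minimal clonic phase and stereotyped automatistic behaviours count as protected. Data are number protected/number tested at each time after dosing.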

Mus musculus [21] = assay: Anticonvulsant activity in mouse assessed as protection against maximal electroshock-induced seizures at 100 mg/kg, ip after 1 hrs; format: functional, organism-based; parameters: dose 100 mg/kg; outline: as §2
Mus musculus [22] = assay: Anticonvulsant activity in mouse assessed as protection against maximal electroshock-induced seizures at 100 mg/kg, ip after 0.25 hrs; format: functional, organism-based; parameters: dose 100 mg/kg; outline: as §2
Mus musculus [23] = assay: Neurotoxicity in mouse at 30 mg/kg, ip after 0.5 hrs by 6Hz psychomotor seizure test; format: toxicity, organism-based; parameters: dose 30 mg/kg, route intraperitoneal; conditions: in vivo; outline: as §1
Mus musculus [24] = assay: Anticonvulsant activity in mouse assessed as protection against maximal electroshock-induced seizures at 100 mg/kg, ip after 2 hrs; format: functional, organism-based; parameters: dose 100 mg/kg; outline: as §2
Mus musculus [25] = assay: Anticonvulsant activity in mouse assessed as protection against 32mA-induced seizure at 100 mg/kg, ip after 0.5 hrs by 6Hz psychomotor seizure test; format: functional, organism-based; parameters: dose 100 mg/kg; outline: as §3
Mus musculus [26] = assay: Neurotoxicity in mouse at 30 mg/kg, ip after 4 hrs by 6Hz psychomotor seizure test; format: toxicity, organism-based; parameters: dose 30 mg/kg, route intraperitoneal; conditions: in vivo; outline: as §1
Mus musculus [27] = assay: Anticonvulsant activity in mouse assessed as protection against 32mA-induced seizure at 100 mg/kg, ip after 2 hrs by 6Hz psychomotor seizure test; format: functional, organism-based; parameters: dose 100 mg/kg; outline: as §3
Mus musculus [28] = assay: Neurotoxicity in mouse at 300 mg/kg, ip after 4 hrs by 6Hz psychomotor seizure test; format: toxicity, organism-based; parameters: dose 300 mg/kg, route intraperitoneal; conditions: in vivo; outline: as §1
Mus musculus [29] = assay: Anticonvulsant activity in mouse assessed as protection against 32mA-induced seizure at 100 mg/kg, ip after 0.25 hrs by 6Hz psychomotor seizure test; format: functional, organism-based; parameters: dose 100 mg/kg; outline: as §3
Mus musculus [30] = assay: Anticonvulsant activity in mouse assessed as protection against maximal electroshock-induced seizures at 100 mg/kg, ip after 6 hrs; format: functional, organism-based; parameters: dose 100 mg/kg; outline: as §2
Mus musculus [31] = assay: Anticonvulsant activity in mouse assessed as protection against 32mA-induced seizure at 100 mg/kg, ip after 4 hrs by 6Hz psychomotor seizure test; format: functional, organism-based; parameters: dose 100 mg/kg; outline: as §3
Mus musculus [32] = assay: Anticonvulsant activity in mouse assessed as protection against 32mA-induced seizure at 100 mg/kg, ip after 1 hr by 6Hz psychomotor seizure test; format: functional, organism-based; parameters: dose 100 mg/kg; outline: as §3
Mus musculus [33] = assay: Neurotoxicity in mouse at 100 mg/kg, ip after 6 hrs by 6Hz psychomotor seizure test; format: toxicity, organism-based; parameters: dose 100 mg/kg, route intraperitoneal; conditions: in vivo; outline: as §1
Mus musculus [34] = assay: Neurotoxicity in mouse at 300 mg/kg, ip after 0.5 hrs by 6Hz psychomotor seizure test; format: toxicity, organism-based; parameters: dose 300 mg/kg, route intraperitoneal; conditions: in vivo; outline: as §1

CCCc1cc(C(O)C(F)(F)F)cc(Br)c1O (centres undefined)
Activity (Mus musculus [1]): Non-toxic
Activity (Mus musculus [2]): inactive
Activity (Mus musculus [3]): inactive
Activity (Mus musculus [4]): inactive
Activity (Mus musculus [5]): inactive
Activity (Mus musculus [6]): inactive
Activity (Mus musculus [7]): inactive
Activity (Mus musculus [8]): inactive
Activity (Mus musculus [9]): Non-toxic
Activity (Mus musculus [10]): inactive
Activity (Mus musculus [11]): inactive
Activity (Mus musculus [12]): Non-toxic
Activity (Mus musculus [13]): inactive
Activity (Mus musculus [14]): inactive
Activity (Mus musculus [15]): Non-toxic
Activity (Mus musculus [16]): Non-toxic
Activity (Mus musculus [17]): inactive

CC(C)c1cc(C(O)C(F)(F)F)cc(Br)c1O (centres undefined)
Activity (Mus musculus [2]): inactive
ED50 (Mus musculus [18]): 112 mg/kg
Activity (Mus musculus [3]): inactive
Activity (Mus musculus [4]): inactive
Activity (Mus musculus [5]): inactive
Activity (Mus musculus [6]): inactive
Activity (Mus musculus [7]): inactive
Activity (Mus musculus [8]): inactive
Activity (Mus musculus [10]): inactive
Activity (Mus musculus [11]): inactive
Activity (Mus musculus [13]): inactive
Activity (Mus musculus [14]): inactive
Activity (Mus musculus [17]): inactive
Ratio TD50/ED50 (Mus musculus [19]): 3.6
Time (Mus musculus [20]): 0.5 h

CCC(C)c1cc(C(O)C(F)(F)F)cc(Br)c1O (centres undefined)
Activity (Mus musculus [2]): inactive
Activity (Mus musculus [3]): inactive
Activity (Mus musculus [4]): inactive
Activity (Mus musculus [5]): inactive
Activity (Mus musculus [6]): inactive
Activity (Mus musculus [7]): inactive
Activity (Mus musculus [8]): inactive
Activity (Mus musculus [21]): inactive
Activity (Mus musculus [22]): inactive
Activity (Mus musculus [10]): inactive
Activity (Mus musculus [11]): inactive
Activity (Mus musculus [13]): Active
Activity (Mus musculus [14]): inactive
Activity (Mus musculus [17]): inactive
Ratio TD50/ED50 (Mus musculus [19]): 1.7
Time (Mus musculus [20]): 0.5 h

CC(C)c1cccc(C(C)C)c1O [PROPOFOL]
ED50 (Mus musculus [18]): 38.6 mg/kg

Cc1cc(C(O)C(F)(F)F)ccc1O (centres undefined)
Activity (Mus musculus [23]): Non-toxic
Activity (Mus musculus [24]): inactive
Activity (Mus musculus [1]): Non-toxic
Activity (Mus musculus [2]): inactive
Activity (Mus musculus [3]): inactive
Activity (Mus musculus [25]): inactive
Activity (Mus musculus [4]): inactive
Activity (Mus musculus [5]): inactive
Activity (Mus musculus [6]): inactive
Activity (Mus musculus [26]): Non-toxic
Activity (Mus musculus [7]): inactive
Activity (Mus musculus [27]): inactive
Activity (Mus musculus [28]): Non-toxic
Activity (Mus musculus [29]): inactive
Activity (Mus musculus [9]): Non-toxic
Activity (Mus musculus [21]): inactive
Activity (Mus musculus [22]): inactive
Activity (Mus musculus [10]): inactive
Activity (Mus musculus [11]): inactive
Activity (Mus musculus [30]): inactive
Activity (Mus musculus [12]): Non-toxic
Activity (Mus musculus [13]): Active
Activity (Mus musculus [14]): inactive
Activity (Mus musculus [15]): Non-toxic
Activity (Mus musculus [16]): Non-toxic
Activity (Mus musculus [31]): inactive
Activity (Mus musculus [32]): Active
Activity (Mus musculus [17]): Active
Activity (Mus musculus [33]): Non-toxic
Activity (Mus musculus [34]): Non-toxic

From ChEMBL document CHEMBL2069244 (Bioorg Med Chem Lett, 2012)
